Test results published in PMC9283749 (Clinical and Translational Science, 2022).
≈ marks a conversion by molar mass, not a printed value. Entries after “also recorded” stand apart in the source; their conditions may differ.

Assays:
[1] = cited from earlier work
[2] = cited from earlier work; remark: listed apart in the source
[3] = system: xenograft and Wnt ligand-driven mouse tumor models; details: cited from earlier work
Porcupine = details: read-out: in vitro cellular IC50 for Porcupine; cited from earlier work
Population PK modeling = type: in vivo, human; details: patients, 5-45 mg oral
Outline: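 Pooled 1098 plasma concentrations from 66 patients across 10 oral regimens, measured by LC-MS/MS (LLOQ 1.0 ng/ml). Serial sampling to 24 h on C1D1 and C1D15, plus predose troughs. Two-compartment model with first-order absorption, lag time and linear clearance, fitted in log domain by FOCE in NONMEM. Log-normal interindividual variability on Ka, CL, Vc, CLd, Vp and Tlag; baseline covariates screened.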

[4] = system: patients with advanced solid tumors; assay: Phase I first-in-human study, safety and antitumor activity; type: in vivo
Outline: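 Patients with advanced solid tumours. Without run-in, patients got 5, 7.5, 10, 15, 20, 22.5 or 30 mg continuous q.d.; 30 or 45 mg intermittent q.d. (4 days on/3 off); or 5 mg continuous b.i.d. Adverse events were graded by CTCAE v4.03.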

CYP3A = details: in vitro; cited from earlier work
CYP3A4 = details: cited from earlier work
[5] = system: skin AXIN2 mRNA expression; assay: Exposure-response analysis for biomarker; type: in vivo; details: Homo sapiens, read-out: WNT974 concentration resulting in 50% Emax (EC50), skin AXIN2 reduction, estimated mean (90% prediction interval)
[6] = system: patients with advanced solid tumors; details: cited from earlier work
[7] = Simulated steady-state PK from the PopPK model; type: in vivo, human
Outline: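 Steady-state C1D15 plasma profiles simulated from the final population PK model in 200–500 hypothetical patients per continuous once-daily dosing scenario. Cmin, Cmax and AUC24h derived from the simulated profiles.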

In the case of `Cc1cc(-c2ncc(CC(=O)Nc3ccc(-c4cnccn4)cn3)cc2C)ccn1` [WNT974], the “mean unbound Cmin” value ([1]; C1D15, continuous q.d. dose of 5-30 mg) is listed as 1.1 to 7.6 nM, the “dose proportionality of exposure” value ([1]; dose range 5-45 mg) is listed as “dose proportional” and the “mean t1/2” value ([1]; patients, oral administration) is listed as 5 to 8 h. For the same molecule, the “median Tmax” value ([1]; patients, oral administration) was 1 to 3 h, the “elimination half-life (t1/2)” value ([2]; all the animal species (mouse, rat, dog)) was 0.6 to 2.2 h and the oral bioavailability ([2]; mouse, rat, and dog) was 60–100%. For the same molecule, the antitumor activity ([3]; preclinical tumor models) was “exhibited antitumor activity; also recorded: potent antitumor activity”, the “AXIN2 mRNA expression in tumors” value ([3]; xenograft and Wnt ligand-driven mouse tumor models) was “reduction of AXIN2 mRNA expression in tumors” and the IC50 (Porcupine) was 0.4 nM. The “Absorption lag time (Tlag), population estimate (%RSE)” value (Population PK modeling) was 0.412 (3.2) h, the “Apparent central clearance (CL/F), population estimate (%RSE)” value (Population PK modeling) was 20.7 (3.9) L/h and the “Central volume of distribution (Vc), population estimate (%RSE)” value (Population PK modeling) was 138 (2.0) L. For the same molecule, the “Distribution clearance (CLd), population estimate (%RSE)” value (Population PK modeling) was 7.11 (9.4) L/h, the “Peripheral volume of distribution (Vp), population estimate (%RSE)” value (Population PK modeling) was 260 (9.4) L and the “Absorption rate constant (Ka), population estimate (%RSE)” value (Population PK modeling; 66 patients) was 1.60 (17.0) 1/h. The “maximum tolerated dose (MTD)” value ([4]; dose-escalation part, 5-45 mg) was “not established”, the “antitumor activity in patients” value ([4]; dose-escalation study) was “limited antitumor activity” and the CYP3A inhibition (CYP3A) was “moderate reversible inhibitor”. The metabolism (CYP3A4) was “extensively metabolized, primarily by CYP3A4”, the EC50 [5] was 0.45 ng/mL (≈ 1.14 nM) and the “patients with dysgeusia (most common adverse event)” value ([6]; FIH study) was ~ 50 % of patients. For the same molecule, the “best response: patients with stable disease” value ([6]; dose-expansion part of the single-agent study) was 16 % of patients, the “Predicted steady-state AUC24h, mean (90% confidence interval)” value ([7]; 5 mg q.d.) was 233 (133–445) ng h/ml and the “Predicted steady-state Cmax, mean (90% confidence interval)” value ([7]; 5 mg q.d.) was 28.1 (13.7–59.1) ng/ml. For the same molecule, the “Predicted steady-state Cmin, mean (90% confidence interval)” value ([7]; 5 mg q.d.) was 2.83 (0.835–8.02) ng/ml, the “Predicted steady-state AUC24h, mean (90% confidence interval)” value ([7]; 10 mg q.d.) was 468 (254–880) ng h/ml and the “Predicted steady-state Cmax, mean (90% confidence interval)” value ([7]; 10 mg q.d.) was 55.7 (26.1–109) ng/ml. For the same molecule, the “Predicted steady-state Cmin, mean (90% confidence interval)” value ([7]; 10 mg q.d.) was 5.78 (1.66–16.3) ng/ml, the “Predicted steady-state AUC24h, mean (90% confidence interval)” value ([7]; 15 mg q.d.) was 699 (394–1294) ng h/ml and the “Predicted steady-state Cmax, mean (90% confidence interval)” value ([7]; 15 mg q.d.) was 80.6 (41.7–166) ng/ml. The “Predicted steady-state Cmin, mean (90% confidence interval)” value ([7]; 15 mg q.d.) was 8.21 (2.60–24.3) ng/ml.
